Screening data (PubChem)
ZTA counter: blocks Epstein-Barr virus ZTA, an EBNA-1 counter-screen; hit rate 0.15% among 320,000; ZTA-DNA binding, fluorescence polarization; AID 2234; P03206; inhibition, % at 11 µM; in the data active = inhibition above about 33%
Target sequence (P03206 whole entry, looked up): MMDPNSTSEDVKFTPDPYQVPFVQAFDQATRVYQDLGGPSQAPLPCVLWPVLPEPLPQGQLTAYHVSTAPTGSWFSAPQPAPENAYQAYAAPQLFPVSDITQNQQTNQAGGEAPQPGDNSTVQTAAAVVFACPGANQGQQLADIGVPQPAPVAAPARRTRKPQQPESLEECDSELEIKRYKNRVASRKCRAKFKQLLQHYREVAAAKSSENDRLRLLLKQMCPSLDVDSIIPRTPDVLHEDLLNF
DNA FID counter-1: compounds displacing fluorescent DNA intercalator, primary screen, artefact control for HCV NS3 helicase inhibitor project, biochemical, FID fluorescence; inhibition, % at 7.9 µM; hit rate 0.17% among 290,000; DNA fluorescent intercalator displacement;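 also: higher means more ethidium bromide displaced from hairpin DNA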
NS3 helicase inh: inhibitors of HCV NS3 helicase, primary screen, biochemical, Cy5 molecular beacon fluorescence. Hepatitis C virus NS3 helicase. inhibition, % at 10.9 µM. hit rate 0.56% among 290,000. AID 1800, 2009. NS3 helicase DNA unwinding;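 active = inhibition above the mean of all tested compounds plus 3 SD, set per campaign, cut at about 35% in these data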
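System: Hepatitis C virus NS3 helicase domain fragment enzyme | Reagent: Annealed dual-labelled DNA beacon duplex, ATP-started | Compound dosing: 10.9 µM single point, 0.8% DMSO | Incubation: 1 h reaction at 25 °C, ATP-initiated | Technique: Cy5 fluorescence | Evaluation: Percent inhibition from t60/t0 fluorescence ratio | Benchmarks: Low DMSO, high thioflavine S at 110 µM | Replication: Singlicate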
GRIN3A LBD mod: binders of NR3A ligand-binding domain, primary screen, biophysical, differential scanning fluorimetry, uHTS; Glutamate receptor ionotropic, NMDA 3A (GRIN3A) ligand-binding domain; NR3A LBD differential scanning fluorimetry, Tm shift; 0% = protein alone, 100% = glycine-bound protein; hit rate 2.5% among 340,000; AID 1259313, 2017; Tm shift relative to glycine control, % at 25 µM;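 active = melting temperature shift of at least 10% of the positive control shift, at one fixed dose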
FGF22 binding: binders of human FGF22 protein, primary screen, FGF22 synaptogenesis inhibitor project, biophysical, thermal shift, single point; Fibroblast growth factor 22 (Homo sapiens), Q9HCT0; recombinant FGF22 thermal shift, SYPRO orange fluorescence; percent of sucrose octasulfate shift, DMSO zero; activity (Tm shift, normalised), % at 9.99 µM; hit rate 1.5% among 340,000;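 active = mean Tm shift, scaled 0 neutral to 100 positive control, at about 1.3% or above, every replicate too, limit read from the data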
Target sequence (Q9HCT0 whole entry, looked up): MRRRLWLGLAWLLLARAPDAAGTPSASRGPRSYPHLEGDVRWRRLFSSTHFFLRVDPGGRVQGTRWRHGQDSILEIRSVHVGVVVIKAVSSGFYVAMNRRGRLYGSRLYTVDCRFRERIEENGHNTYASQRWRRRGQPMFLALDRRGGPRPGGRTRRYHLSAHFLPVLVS
EBNA-1 inh: EBNA-1 DNA-binding inhibitors, primary screen, biochemical, fluorescence polarization | AID 1950, 2009 | hit rate 0.34% among 300,000 | inhibition, % at 14.8 µM; in the data active = inhibition above about 28%
NS3 hel confirm: HCV NS3 helicase inhibitors, retest, confirmation, biochemical, Cy5 molecular beacon fluorescence, triplicate; NS3 helicase DNA unwinding; hit rate 31% among 1,600; AID 1943, 2009; shares compounds with NS3 helicase inh; inhibition, % at 10.9 µM;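 active = inhibition above the mean of all tested compounds plus 3 SD, cutoff set per campaign, cut at about 36% in these data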
DNA FID counter-2: compounds displacing fluorescent DNA intercalator, artefact control for HCV NS3 helicase inhibitor project, biochemical, FID fluorescence, triplicate. inhibition, % at 7.9 µM. DNA fluorescent intercalator displacement. shares compounds with NS3 helicase inh. hit rate 4% among 1,600;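 also: higher means more displacement of ethidium bromide from the DNA hairpin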
DNA FID DR: compounds displacing fluorescent intercalator from DNA, dose response, counter-screen for HCV NS3 helicase inhibitor project, biochemical, fluorescence; shares compounds with NS3 helicase inh; fluorescent intercalator displacement from DNA; IC50, µM; 120 tested, under 10 active; call rule not given here
Numbers stand for hits. This is a sample that favours compounds with a hit; in the whole collection about 3.6% have one here. Rule as the data show it, unless noted: active = inhibition above about 37%; inactive = the rest.

Screening O=C(COC(=O)Cc1c(Cl)cccc1Cl)Nc1ccccc1-c1ccccc1 returned ZTA counter inactive, DNA FID counter-1 inactive, NS3 helicase inh inactive, GRIN3A LBD mod inactive and EBNA-1 inh inactive.
`COc1cccc(NC(=S)Nc2cccc3ccccc23)c1` gave ZTA counter inactive, DNA FID counter-1 inactive, NS3 helicase inh 49, GRIN3A LBD mod inactive, FGF22 binding inactive, EBNA-1 inh inactive, NS3 hel confirm inactive and DNA FID counter-2 inactive.
C[C@@H]1CN([C@H](C)CO)C(=O)c2cc(NS(=O)(=O)c3cccs3)ccc2O[C@H]1CN(C)C(=O)Nc1ccccc1 was read as FGF22 binding inactive.
CCc1sc(C(C2C(=O)CC(C)(C)CC2=O)C2C(=O)CC(C)(C)CC2=O)cc1[N+](=O)[O-] was read as ZTA counter inactive, DNA FID counter-1 inactive, NS3 helicase inh 59, GRIN3A LBD mod inactive, FGF22 binding inactive, EBNA-1 inh inactive, NS3 hel confirm 68 and DNA FID counter-2 inactive.
Screening Fc1ccc(-c2ncc3ccccn23)cc1 returned ZTA counter inactive, DNA FID counter-1 inactive, NS3 helicase inh inactive, GRIN3A LBD mod inactive, FGF22 binding inactive and EBNA-1 inh inactive.
COc1ccc(-c2ccc(-c3nc4c(c(=O)[nH]c(=O)n4Cc4ccccc4)n3C)o2)c([N+](=O)[O-])c1 was read as ZTA counter inactive, DNA FID counter-1 inactive, NS3 helicase inh inactive, GRIN3A LBD mod inactive, FGF22 binding inactive and EBNA-1 inh inactive.
C/C(=N\NC(=O)c1cc2ccccc2cc1O)c1ccc(C)o1 was read as ZTA counter inactive, DNA FID counter-1 inactive, NS3 helicase inh 46.8, GRIN3A LBD mod inactive, FGF22 binding inactive, EBNA-1 inh inactive, NS3 hel confirm inactive and DNA FID counter-2 inactive.
For COC/C=C/C1=CC2=CC(=O)C(C)(OC(=O)c3cnc4ccccc4n3)C(=O)C2=CN1c1ccc(CO)cc1 (configuration not stated) the results were ZTA counter inactive, DNA FID counter-1 inactive, NS3 helicase inh 50, EBNA-1 inh inactive, NS3 hel confirm 42 and DNA FID counter-2 inactive.
`Cc1ccc(S(=O)(=O)NN2C(=O)/C(=C/c3ccc(C(=O)O)cc3)SC2=S)cc1` gave ZTA counter inactive, DNA FID counter-1 inactive, NS3 helicase inh 37.2, GRIN3A LBD mod inactive, EBNA-1 inh inactive, NS3 hel confirm inactive and DNA FID counter-2 inactive.
CCOC(=O)c1c(NC(=O)C2C3C=CC(C3)C2C(=O)O)sc2c1CCC(C)C2 (configuration not stated) was read as ZTA counter inactive, DNA FID counter-1 inactive, NS3 helicase inh 36.9, GRIN3A LBD mod inactive, FGF22 binding inactive, EBNA-1 inh inactive, NS3 hel confirm 75.4 and DNA FID counter-2 inactive.
`COCCNS(=O)(=O)c1ccc2c(c1)C(=NO)c1cc(S(=O)(=O)NCCOC)ccc1-2` gave ZTA counter inactive, DNA FID counter-1 inactive, NS3 helicase inh inactive, GRIN3A LBD mod inactive, FGF22 binding inactive and EBNA-1 inh inactive.
Screening Cc1ccc(NC(=O)COC(=O)C2CC3C=CC2C3)cc1S(=O)(=O)N1CCCCC1 (configuration not stated) returned ZTA counter inactive, DNA FID counter-1 inactive, NS3 helicase inh 62, GRIN3A LBD mod inactive, FGF22 binding inactive, EBNA-1 inh inactive, NS3 hel confirm inactive and DNA FID counter-2 inactive.
`O=C(CN1CCOCC1)N[C@@H]1CC[C@H](CCNC(=O)Nc2cc(F)ccc2F)O[C@H]1CO` gave FGF22 binding inactive.
Screening C[C@@H]1CN([C@@H](C)CO)C(=O)c2cc(NC(=O)Cc3ccccc3)ccc2O[C@@H](C)CCCCO[C@H]1CN(C)Cc1ccc(C(F)(F)F)cc1 returned FGF22 binding inactive.
Screening COc1ccccc1/C=C/C1=NC(=C\C=C/c2ccccc2)/C(=O)O1 returned ZTA counter inactive, DNA FID counter-1 inactive, NS3 helicase inh 46, GRIN3A LBD mod inactive, FGF22 binding inactive, EBNA-1 inh inactive, NS3 hel confirm 61, DNA FID counter-2 inactive and DNA FID DR inactive.
